Holding throughout (type): ADME, organism-based
Series [1] can be described thus: Volume of distribution in rat. To be noted: in vivo.
The nature of series [2]: Drug level in rat brain at 10 mg/kg, sc after 1 hr. The settings on record: read-out: Drug uptake. The arrangement: dose 10 mg/kg, route subcutaneous. An outline of the steps:
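Rats dosed 10 mg/kg sc; total brain level measured 1 h after dosing.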

Series [3] is described as follows: Oral bioavailability in rat at 10 mg/kg administered as single dose. The settings on record: in vivo.

As for `COCCc1ccc(-c2c(C)nc3c(N4CCOCC4)nccn23)cn1`, in series [1], the Vd was determined as 1.9 L/kg. In addition, the concentration at 1 h in series [2] was 1210 ng/g. The compound further came in with a bioavailability in series [3] of 45%.

Values taken from ChEMBL document CHEMBL3393008, “Identification of a novel orally bioavailable phosphodiesterase 10A (PDE10A) inhibitor with efficacy in animal models of schizophrenia” (J Med Chem, 2015).
